≈ marks a conversion by molar mass, not a printed value. Calls of active or inactive are those of the source. No cut-off for these calls is given here.
How the values were obtained:
[1] = Drug metabolism in human liver microsomes assessed as CYP450 mediated-O-demethylated 7-hydroxy-2-(4-hydroxyphenyl)-2H-pyrazolo[4,3-c]quinolin-3(5H)-one metabolite formation after 60 mins by LC-MS analysis; assay type: ADME; conditions: 1 h
Procedure, shortened: (§1)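 The 60-min samples from the human or mouse liver microsome incubations (10 µM compound, 0.5 mg/mL protein, NADPH regenerating system, 37 °C, pH 7.4) were run on LC-MS in SIM mode with dual ESI/APCI ionization. The method was calibrated to each component's retention time and mass, and the peak intensities of the parent and O-demethylated metabolites were measured.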

HepG2 = experiment: Cytotoxicity against human HepG2 cells assessed as reduction in cell viability up to 400 uM after 48 hrs by CellTiter-Glo assay; assay type: cell-based; conditions: hepg2, 48 h
Procedure, shortened: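 HEK293T and HepG2 cells grown in high-glucose DMEM with non-essential amino acids, 10 mM HEPES, penicillin/streptomycin and 10% heat-inactivated FBS. Cells were harvested with trypsin and plated; compound was pin-transferred 3 h later. Incubation was 48 h, then CellTiter-Glo luminescence was read. Controls were DMSO (negative) and a cytotoxic aminoketone (positive). Quadruplicates, three independent runs, normalized to controls, nonlinear regression.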

[2] = Drug metabolism in human liver microsomes assessed as CYP450 mediated-O-demethylated 7-hydroxy-2-[4-(trideuteriomethoxy)phenyl]-5H-pyrazolo[4,3-c]quinolin-3-one metabolite formation after 60 mins by LC-MS analysis; assay type: ADME; conditions: 1 h; procedure, shortened: as §1
Mus musculus = experiment: Hyperlocomotor activity in C57BL/6 mouse assessed as total distance travelled at 3 to 10 mg/kg, ip after 60 mins in presence of diazepam; assay type: ADME, organism-based; conditions: in vivo, 1 h
Rattus norvegicus [3] = experiment: Toxicity in Wistar rat assessed as closed arm entries at 10 mg/kg, ip administered for 45 mins measured for 5 min by elevated plus maze apparatus method (reference value: 3.63 +/- 0.42); assay type: organism-based; conditions: in vivo
[4] = Drug metabolism in mouse liver microsomes assessed as CYP450 mediated-O-demethylated 7-hydroxy-2-(4-hydroxyphenyl)-2H-pyrazolo[4,3-c]quinolin-3(5H)-one metabolite formation after 60 mins by LC-MS analysis; assay type: ADME; conditions: 1 h; procedure, shortened: as §1
Rattus norvegicus [5] = experiment: Toxicity in Wistar rat assessed as average swim speed at 10 mg/kg, ip administered for 45 mins by cued water-maze apparatus method (reference value: 0.21 +/- 0.01 meter/s); assay type: organism-based; conditions: in vivo, 0.75 h
[6] = Drug metabolism in human liver microsomes assessed as CYP450 mediated-O-demethylated 2-(4-hydroxyphenyl)-7-methoxy-2H-pyrazolo[4,3-c]quinolin-3(5H)-one metabolite formation after 60 mins by LC-MS analysis; assay type: ADME; conditions: 1 h; procedure, shortened: as §1
Rattus norvegicus [7] = experiment: Toxicity in Wistar rat assessed as grip strength by measuring peak force of pull necessary to overcome strength of animal's grip at 10 mg/kg, ip (reference value: 2.79 +/- 0.16 kg/kg); assay type: organism-based; conditions: in vivo
[8] = Drug metabolism in mouse liver microsomes assessed as CYP450 mediated-O-demethylated 2-(4-hydroxyphenyl)-7-methoxy-2H-pyrazolo[4,3-c]quinolin-3(5H)-one metabolite formation after 60 mins by LC-MS analysis; assay type: ADME; conditions: 1 h; procedure, shortened: as §1
Rattus norvegicus [9] = experiment: Toxicity in Wistar rat assessed as total distance traveled at 10 mg/kg, ip administered for 45 mins by cued water-maze method (reference value: 8.04 +/- 1.16 meter); assay type: organism-based; conditions: in vivo, 0.75 h
[10] = Drug metabolism in mouse liver microsomes assessed as CYP450 mediated-O-demethylated 7-hydroxy-2-[4-(trideuteriomethoxy)phenyl]-5H-pyrazolo[4,3-c]quinolin-3-one metabolite formation after 60 mins by LC-MS analysis; assay type: ADME; conditions: 1 h; procedure, shortened: as §1
[11] = molecular target: GABA-A receptor; alpha-5/beta-3/gamma-2 (Homo sapiens) (UniProt P18507+P28472+P31644); experiment: Positive allosteric modulation of GABA-A receptor alpha5beta3gamma2 (unknown origin) expressed in Xenopus laevis oocytes assessed as potentiation of EC3 GABA induced currents up to 1 uM at -60 mV holding potential by electrophysiological method relative to GABA; assay type: cell-based
Procedure, shortened: (§2)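 Stage 5–6 defolliculated Xenopus oocytes were injected with 2.5 ng total mRNA per oocyte: α1, α2, α3 or α5 with β3 and γ2 at 1:1:5, and α4 or α6 with β3 and γ2 at 3:1:5. Oocytes were kept ≥36 h at 18 °C in NDE medium before recording. Compounds were co-applied with GABA titrated to EC3-5 for each oocyte. Curves were fitted with the Hill equation; mean ± SEM from ≥3 oocytes across two batches.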

Liver [12] = experiment: Half life in human liver microsomes at 10 uM by LC-MS/MS analysis; assay type: ADME, microsome
Procedure, shortened: (§3)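 Compound at 10 μM final was preincubated 5 min at 37 °C with NADPH regenerating system in phosphate buffer, pH 7.4. Human or mouse liver microsomes (0.5 mg/mL protein) were added to start the reaction. Samples were taken at 0 (no microsomes) and 10–60 min and measured by LC-MS/MS against an internal standard. Half-life = 0.693/k, with k the slope of ln peak-area ratio versus time. Three experiments, each in duplicate.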

Liver [13] = experiment: Half life in mouse liver microsomes at 10 uM by LC-MS/MS analysis; assay type: ADME, microsome; procedure, shortened: as §3
[14] = molecular target: GABA-A receptor; alpha-6/beta-3/gamma-2 (Homo sapiens) (UniProt P18507+P28472+Q16445); experiment: Positive allosteric modulation of GABA-A receptor alpha6beta3gamma2 (unknown origin) expressed in Xenopus laevis oocytes assessed as potentiation of EC3 GABA induced currents at 30 uM at -60 mV holding potential by electrophysiological method relative to GABA; assay type: cell-based; procedure, shortened: as §2
[15] = molecular target: GABA-A receptor; alpha-1/beta-3/gamma-2 (Homo sapiens) (UniProt P14867+P18507+P28472); experiment: Positive allosteric modulation of GABA-A receptor alpha1beta3gamma2 (unknown origin) expressed in Xenopus laevis oocytes assessed as potentiation of EC3 GABA induced currents up to 1 uM at -60 mV holding potential by electrophysiological method relative to GABA; assay type: cell-based; procedure, shortened: as §2
[16] = Solubility of the compound in 0.01M HCl at pH 2 after 2 hrs by LC-MS analysis; assay type: physicochemical; conditions: buffer, pH 2, 2 h
Procedure, shortened: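 10 mg compound dissolved in 2 mL DMAC; 10 μL of this added to 2 mL DI water (pH 7, sonicated) or 2 mL 0.01 M aq HCl (pH 2), held 2 h at 37 °C. Filtered through 0.45 micron filter, then quantified by LC-MS in SIM mode against calibration curves of standards in DMAC (n = 5); n=3.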

[17] = molecular target: GABA-A receptor; alpha-3/beta-3/gamma-2 (Homo sapiens) (UniProt P18507+P28472+P34903); experiment: Positive allosteric modulation of GABA-A receptor alpha3beta3gamma2 (unknown origin) expressed in Xenopus laevis oocytes assessed as potentiation of EC3 GABA induced currents up to 1 uM at -60 mV holding potential by electrophysiological method relative to GABA; assay type: cell-based; procedure, shortened: as §2
[18] = molecular target: GABA-A receptor; alpha-2/beta-3/gamma-2 (Homo sapiens) (UniProt P18507+P28472+P47869); experiment: Positive allosteric modulation of GABA-A receptor alpha2beta3gamma2 (unknown origin) expressed in Xenopus laevis oocytes assessed as potentiation of EC3 GABA induced currents up to 1 uM at -60 mV holding potential by electrophysiological method relative to GABA; assay type: cell-based; procedure, shortened: as §2

[2H]C([2H])([2H])Oc1ccc(-n2nc3c4ccc(OC)cc4[nH]cc-3c2=O)cc1
Drug metabolism [1]: Metabolite_Detected | Activity (HepG2): Non-Toxic | Drug metabolism [2]: Metabolite_Detected | Activity (Mus musculus): Toxic | Activity (Rattus norvegicus [3]): 2.63 | Drug metabolism [4]: Metabolite_Detected | Activity (Rattus norvegicus [5]): 0.2 meter/s | Drug metabolism [6]: Metabolite_Detected | Activity (Rattus norvegicus [7]): 2.67 kg/kg | Drug metabolism [8]: Metabolite_Detected | Activity (Rattus norvegicus [9]): 11.01 m | Drug metabolism [10]: Metabolite_Detected

COc1ccc(-n2nc3c4ccc(OC)cc4[nH]cc-3c2=O)cc1
Activity [11]: < 0% | t1/2 (Liver [12]): 3.6 h | t1/2 (Liver [13]): 3.2 h | Activity [14]: 900% | Activity ([14]; tested as the 2H-labelled form): inactive | Activity [15]: < 0% | solubility [16]: 27.8 µM (≈ 8.93 µg/mL) | Activity [17]: < 0% | Activity [18]: < 0%

— ChEMBL document CHEMBL4033790, “Design and Synthesis of Novel Deuterated Ligands Functionally Selective for the γ-Aminobutyric Acid Type A Receptor (GABAAR) α6 Subtype with Improved Metabolic Stability and Enhanced Bioavailability” (J Med Chem, 2018)
